SMILES strings stand for the structures.

Chain of Anthrax toxin receptor 2 (P58335 whole entry, looked up, stated change not applied): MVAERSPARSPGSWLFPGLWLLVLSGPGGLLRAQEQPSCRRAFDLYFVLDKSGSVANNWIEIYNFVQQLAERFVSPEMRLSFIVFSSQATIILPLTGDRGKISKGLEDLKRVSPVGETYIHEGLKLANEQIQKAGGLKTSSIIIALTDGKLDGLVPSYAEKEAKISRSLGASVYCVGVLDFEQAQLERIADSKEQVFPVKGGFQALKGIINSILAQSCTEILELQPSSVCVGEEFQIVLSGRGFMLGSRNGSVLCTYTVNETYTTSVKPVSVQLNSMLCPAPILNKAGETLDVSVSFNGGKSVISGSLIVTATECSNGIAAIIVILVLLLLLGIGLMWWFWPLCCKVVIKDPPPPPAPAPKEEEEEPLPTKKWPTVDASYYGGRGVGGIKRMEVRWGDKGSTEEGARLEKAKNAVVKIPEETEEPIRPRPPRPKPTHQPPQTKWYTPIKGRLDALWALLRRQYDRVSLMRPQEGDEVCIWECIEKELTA

One series addresses Anthrax toxin receptor 2 (Homo sapiens, UniProt P58335, C178A/R40C). The series can be described thus: Inhibition of AF488-labelled PA binding to AF546- labelled GST-tagged CMG2 R40C/C178A double mutant (unknown origin) expressed in Escherichia coli BL21 DE3 measured after 4 hrs by FRET assay.
Settings: not given
As to `O=C(OC[C@H]1O[C@@H](OC(=O)c2cc(O)c(O)c(O)c2)[C@@H](OC(=O)c2cc(O)c(O)c(O)c2)[C@@H](OC(=O)c2cc(O)c(O)c(O)c2)[C@@H]1OC(=O)c1cc(O)c(O)c(O)c1)c1cc(O)c(O)c(O)c1`, the IC50 amounted to 58 nM.

The compound `O=C(OC[C@H]1O[C@H](OC(=O)c2cc(O)c(O)c(O)c2)[C@@H](OC(=O)c2cc(O)c(O)c(O)c2)[C@@H](OC(=O)c2cc(O)c(O)c(O)c2)[C@@H]1OC(=O)c1cc(O)c(O)c(O)c1)c1cc(O)c(O)c(O)c1` showed an IC50 of 100 nM. Compared with the last compound, the IC50 is about 1.7-fold higher.

Take `O=C(O[C@@H]1OC[C@@H](OC(=O)c2cc(O)c(O)c(O)c2)[C@@H](OC(=O)c2cc(O)c(O)c(O)c2)[C@H]1OC(=O)c1cc(O)c(O)c(O)c1)c1cc(O)c(O)c(O)c1`: the IC50 was greater than 10000 nM.

As for `O=C(OC[C@H]1O[C@H](O[C@H]2O[C@H](COC(=O)c3ccc(O)c(O)c3O)[C@@H](OC(=O)c3ccc(O)c(O)c3O)[C@H](OC(=O)c3ccc(O)c(O)c3O)[C@H]2OC(=O)c2ccc(O)c(O)c2O)[C@@H](OC(=O)c2ccc(O)c(O)c2O)[C@@H](OC(=O)c2ccc(O)c(O)c2O)[C@@H]1OC(=O)c1ccc(O)c(O)c1O)c1ccc(O)c(O)c1O`, the IC50 is greater than 10000 nM.

The compound `O=C(OC[C@H]1O[C@H](O[C@H]2[C@H](OC(=O)c3ccc(O)c(O)c3O)[C@@H](OC(=O)c3ccc(O)c(O)c3O)[C@H](OC(=O)c3ccc(O)c(O)c3O)O[C@@H]2COC(=O)c2ccc(O)c(O)c2O)[C@H](OC(=O)c2ccc(O)c(O)c2O)[C@@H](OC(=O)c2ccc(O)c(O)c2O)[C@@H]1OC(=O)c1ccc(O)c(O)c1O)c1ccc(O)c(O)c1O` came in with an IC50 of 1160 nM. In other words, the single-digit micromolar range.

As to `O=C(OC[C@H]1O[C@H](OC(=O)c2ccc(O)c(O)c2O)[C@@H](OC(=O)c2ccc(O)c(O)c2O)[C@@H](OC(=O)c2ccc(O)c(O)c2O)[C@@H]1OC(=O)c1ccc(O)c(O)c1O)c1ccc(O)c(O)c1O`, the IC50 is greater than 10000 nM.

With `O=C(OC[C@H]1O[C@H](O[C@H]2O[C@H](COC(=O)c3cc(O)c(O)c(O)c3)[C@@H](OC(=O)c3cc(O)c(O)c(O)c3)[C@H](OC(=O)c3cc(O)c(O)c(O)c3)[C@H]2OC(=O)c2cc(O)c(O)c(O)c2)[C@@H](OC(=O)c2cc(O)c(O)c(O)c2)[C@@H](OC(=O)c2cc(O)c(O)c(O)c2)[C@@H]1OC(=O)c1cc(O)c(O)c(O)c1)c1cc(O)c(O)c(O)c1`, the IC50 was greater than 10000 nM.

For `O=C(OC[C@H]1OC(O)[C@H](OC(=O)c2cc(O)c(O)c(O)c2)[C@@H](OC(=O)c2cc(O)c(O)c(O)c2)[C@H]1OC(=O)c1cc(O)c(O)c(O)c1)c1cc(O)c(O)c(O)c1` (stereo partly drawn), the IC50 came out at 167 nM.

In turn, `O=C(OC[C@H]1OC(OC(=O)c2ccc(O)c(O)c2O)[C@H](OC(=O)c2ccc(O)c(O)c2O)[C@@H](OC(=O)c2ccc(O)c(O)c2O)[C@@H]1OC(=O)c1ccc(O)c(O)c1O)c1ccc(O)c(O)c1O` (stereo partly drawn) came in with an IC50 of 3420 nM.

`O=C(OC[C@H]1O[C@H](O[C@H]2[C@H](OC(=O)c3cc(O)c(O)c(O)c3)[C@@H](OC(=O)c3cc(O)c(O)c(O)c3)[C@H](OC(=O)c3cc(O)c(O)c(O)c3)O[C@@H]2COC(=O)c2cc(O)c(O)c(O)c2)[C@H](OC(=O)c2cc(O)c(O)c(O)c2)[C@@H](OC(=O)c2cc(O)c(O)c(O)c2)[C@@H]1OC(=O)c1cc(O)c(O)c(O)c1)c1cc(O)c(O)c(O)c1` registered a concentration for half-maximal inhibition (IC50) greater than 10000 nM.

`O=C(O[C@H]1OC[C@@H](OC(=O)c2ccc(O)c(O)c2O)[C@@H](OC(=O)c2ccc(O)c(O)c2O)[C@H]1OC(=O)c1ccc(O)c(O)c1O)c1ccc(O)c(O)c1O` yielded a concentration for half-maximal inhibition (IC50) greater than 10000 nM.

With `O=C(OC[C@H]1O[C@@H](OC(=O)c2ccc(O)c(O)c2O)[C@@H](OC(=O)c2ccc(O)c(O)c2O)[C@@H](OC(=O)c2ccc(O)c(O)c2O)[C@@H]1OC(=O)c1ccc(O)c(O)c1O)c1ccc(O)c(O)c1O`, the IC50 worked out at 132 nM.

Turning to `O=C(O[C@@H]1OC[C@@H](OC(=O)c2ccc(O)c(O)c2O)[C@@H](OC(=O)c2ccc(O)c(O)c2O)[C@H]1OC(=O)c1ccc(O)c(O)c1O)c1ccc(O)c(O)c1O`, the IC50 is greater than 10000 nM.

On to `O=C(OCC(OC(=O)c1ccc(O)c(O)c1O)[C@@H]1O[C@H](OC(=O)c2ccc(O)c(O)c2O)[C@H](OC(=O)c2ccc(O)c(O)c2O)[C@H]1OC(=O)c1ccc(O)c(O)c1O)c1ccc(O)c(O)c1O` (single isomer, unassigned), for which the IC50 was greater than 10000 nM.

`O=C(OC[C@H]1O[C@@H](OC(=O)c2cc(O)c(O)c(O)c2)[C@H](OC(=O)c2cc(O)c(O)c(O)c2)[C@@H](OC(=O)c2cc(O)c(O)c(O)c2)[C@@H]1OC(=O)c1cc(O)c(O)c(O)c1)c1cc(O)c(O)c(O)c1` [PENTAGALLOYL GLUCOSE] came in with an IC50 of 607 nM. This lies in the sub-micromolar range.

The next series concerns EA.hy 926. The series can be described thus: Antimigratory activity in human EAhy926 cells measured at 10 mins interval for 12 hrs by time-lapse transmitted light microscopy.
Settings: not given
Regarding `O=C(OC[C@H]1O[C@@H](OC(=O)c2cc(O)c(O)c(O)c2)[C@@H](OC(=O)c2cc(O)c(O)c(O)c2)[C@@H](OC(=O)c2cc(O)c(O)c(O)c2)[C@@H]1OC(=O)c1cc(O)c(O)c(O)c1)c1cc(O)c(O)c(O)c1`, the IC50 is 365 to 400 nM.

The subject of the next series is Mus musculus. Description: Inhibition of basic fibroblast growth factor-induced corneal angiogenesis in C57BL/6J mouse assessed as decrease in vessel area at 10 mg/kg administered intraperitoneally measured on 6th postoperative day relative to control. In kind it is functional. The following applies: ip. The essentials:
(§1)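 C57BL/6J mice given 80 ng bFGF slow-release pellets in the cornea about 1.0 mm from the temporal limbus. Compound diluted 5:1 in saline, 10 mg/kg/day ip. Vehicle is DMSO/NMP/Tween/Cremophor in saline. Vessel area compared with vehicle by t-test (vehicle n = 9, treated n = 10). Body weight followed against vehicle-treated mice.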
For `O=C(OC[C@H]1O[C@@H](OC(=O)c2cc(O)c(O)c(O)c2)[C@@H](OC(=O)c2cc(O)c(O)c(O)c2)[C@@H](OC(=O)c2cc(O)c(O)c(O)c2)[C@@H]1OC(=O)c1cc(O)c(O)c(O)c1)c1cc(O)c(O)c(O)c1`, the inhibition in vivo at 10 mg/kg came to 20%.

Tested on in a further series: not listed separately
The series can be described thus: Toxicity in C57BL/6J mouse assessed as body weight loss at 10 mg/kg, ip. To be noted: in vivo. In kind it is organism-based. Summed up: as §1
In the case of `O=C(OC[C@H]1O[C@@H](OC(=O)c2cc(O)c(O)c(O)c2)[C@@H](OC(=O)c2cc(O)c(O)c(O)c2)[C@@H](OC(=O)c2cc(O)c(O)c(O)c2)[C@@H]1OC(=O)c1cc(O)c(O)c(O)c1)c1cc(O)c(O)c(O)c1`, the Activity entry was “Non-Toxic”.

By IC50 is commonly meant the concentration needed to halve the response being measured. Higher therefore signals weaker potency. A word on the inhibition in vivo: it is the percentage by which the read-out fell short of the control.

(Values after ChEMBL document CHEMBL4387713, “Galloyl Carbohydrates with Antiangiogenic Activity Mediated by Capillary Morphogenesis Gene 2 (CMG2) Protein Binding” (J Med Chem, 2019).)
